# High-throughput results: PubChem BioAssay, several laboratories
# Hits are enriched below; roughly 2.2% of the tested compounds scored in any of these assays.
# HIV Env fusion = inhibitors of HIV Env-mediated cell fusion; HeLa-JRFL Env/CEM21 cell fusion, luciferase; inhibition, % at 12.3 µM; 360,000 compounds, 1.1% hits;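 active = mean replicate inhibition score of at least 50 and every replicate individually at or above 50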
# NR2E3 ag-1 = agonists of human nuclear receptor NR2E3; Q9Y5X4; GST-NR2E3/biotin-RetCOR TR-FRET, 1536-well; inhibition of corepressor binding, % at 4.78 µM; 320,000 compounds, 0.12% hits; AID 2300;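 active = percent inhibition above the cutoff of mean plus 3 SD of all tested compounds, set per screening campaign, cut at about 20% in these data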
# Target sequence (Q9Y5X4 whole entry, looked up): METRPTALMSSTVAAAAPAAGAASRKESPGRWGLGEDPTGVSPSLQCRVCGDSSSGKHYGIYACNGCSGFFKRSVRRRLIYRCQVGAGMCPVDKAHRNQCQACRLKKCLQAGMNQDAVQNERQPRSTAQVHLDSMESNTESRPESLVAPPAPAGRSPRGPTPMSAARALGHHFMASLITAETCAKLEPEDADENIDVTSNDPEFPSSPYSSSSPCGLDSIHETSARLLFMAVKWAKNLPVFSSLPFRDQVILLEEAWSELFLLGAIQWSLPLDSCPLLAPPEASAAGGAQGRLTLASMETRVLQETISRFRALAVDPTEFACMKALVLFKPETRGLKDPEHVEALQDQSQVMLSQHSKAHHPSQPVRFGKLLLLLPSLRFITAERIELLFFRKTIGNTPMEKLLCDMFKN
#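 Format: 1536-well format; test system: GST-NR2E3 and biotin-RetCOR proteins; read-out basis: percent inhibition of TR-FRET ratio; timing: 5 h incubation at 4 °C; detection: time-resolved FRET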
# GalR3 antagonist = blocks the human galanin receptor 3; O60755; HEK293 GalR3-CNG cAMP membrane potential fluorescence; galR3 body fused to GalR1 C-terminus; inhibition, % at 3 µM; 360,000 compounds, 0.44% hits;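 active = inhibition above the screen-wide average plus 3 SD, cut at about 13% in these data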;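 also: forskolin and galanin both at EC90 stimulate the cells; cAMP rise reported by CNG channel membrane potential dye signal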
# Target sequence (O60755 1-299 limits assumed): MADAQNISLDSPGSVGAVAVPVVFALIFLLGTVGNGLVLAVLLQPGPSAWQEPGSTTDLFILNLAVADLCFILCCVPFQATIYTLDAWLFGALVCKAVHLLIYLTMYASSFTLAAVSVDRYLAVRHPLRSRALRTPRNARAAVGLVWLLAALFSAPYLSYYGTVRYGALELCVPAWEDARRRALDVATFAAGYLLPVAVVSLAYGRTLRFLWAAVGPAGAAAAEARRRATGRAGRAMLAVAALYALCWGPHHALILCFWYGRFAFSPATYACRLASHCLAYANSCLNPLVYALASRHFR
# V-ATPase pH = regulators of yeast V-ATPase proton transport; S. cerevisiae, pHLuorin cytosolic pH fluorescence; 350,000 compounds, 0.37% hits; response, % at 10 µM; in the data active = response mostly above about 7.3%, no sharp cut-off; inactive = mostly below about 5.4%; also: actives read high
# NR2E3 ag-2 = human photoreceptor-specific nuclear receptor agonism; Q9Y5X4; CHO-S Gal4-NCOR/VP16-NR2E3 two-hybrid, luciferase; inhibition of corepressor binding, % at 3.98 µM; 360,000 compounds, 0.35% hits;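 active = inhibition above the mean of all tested compounds plus 3 SD, cut at about 70% in these data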;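 also: higher means lower luciferase signal from less NR2E3 corepressor binding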
# FXN GAA850 act = increases GAA850 frataxin promoter reporter activity. 360,000 compounds, 0.56% hits. AID 540364. HEK293 lucGAA850 FXN promoter luciferase reporter, 24 h; percent of 10 µM SAHA response. activation, % at 6 µM;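 active = activation above the average of all compounds screened plus 3 SD, cutoff fixed separately per campaign, cut at about 7.5% in these data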
# NR2E3 ag conf = confirmation of human NR2E3 agonists | shares compounds with NR2E3 ag-2 | CHO-S mammalian two-hybrid NR2E3-NCOR, luciferase luminescence | inhibition, % at 3.98 µM | 2,300 compounds, 51% hits | AID 624378;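 active = average inhibition above a cutoff equal to the mean inhibition of all tested compounds plus one SD, cut at about 70% in these data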
# GAL4-VP16 luc = counter-screen for NR2E3 agonists: GAL4-VP16 reporter inhibitors; inhibition, % at 3.98 µM; shares compounds with NR2E3 ag-2; 2,300 compounds, 29% hits; AID 624379; CHO-S GAL4-VP16 luciferase reporter, luminescence;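 active = mean inhibition above a cutoff equal to the average over all tested compounds plus one standard deviation, cut at about 70% in these data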;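 also: luciferase from a UAS reporter driven by GAL4-VP16 transactivation; higher means less reporter light so more repression of VP16 activity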
# Hits are given with their value; – = inactive; ? = inconclusive; · = no result given; + = active, no number.
SMILES,HIV Env fusion,NR2E3 ag-1,GalR3 antagonist,V-ATPase pH,NR2E3 ag-2,FXN GAA850 act,NR2E3 ag conf,GAL4-VP16 luc
O=C(CCCN1C(=O)/C(=C/c2ccc3c(c2)OCO3)SC1=S)Nc1cccc(C(=O)O)c1,–,–,–,–,–,–,–,–
Cc1ccc(S(=O)(=O)NCc2ccc(C(=O)N3CCN(c4ccc([N+](=O)[O-])cc4)CC3)cc2)cc1,–,–,–,–,–,–,82.6,–
CC(C)NC(=O)N(C)C[C@@H]1OCCCC[C@@H](C)Oc2ccc(NC(=O)C3CCCCC3)cc2C(=O)N([C@@H](C)CO)C[C@H]1C,–,·,·,·,·,·,·,·
CCCCC(=O)N1CCN(c2nc3ccc(Cl)cc3s2)CC1,–,–,–,–,–,–,–,–
CC(C)NC(=O)Nc1ccc2c(c1)C(=O)N([C@H](C)CO)C[C@@H](C)[C@H](CN(C)C(=O)CCC(F)(F)F)OCCCC[C@@H](C)O2,–,·,·,·,·,·,·,·
CC[C@@H](C(=O)[C@@H](C)[C@@H](O)[C@H](C)CCc1ccc(C)c(O)c1C(=O)O)[C@H]1O[C@](CC)([C@H]2CC[C@](O)(CC)[C@H](C)O2)C[C@@H]1C,–,–,·,–,103.5,–,97.7,90.7
Nc1nc2ccc(Cl)cc2cc1C(=O)NCCc1c[nH]c2ccccc12,·,·,·,·,93,·,94,83
COc1cccc(/C=C2/SC(=S)N(CCCC(=O)Nc3ccc(O)cc3)C2=O)c1,·,–,–,–,–,–,–,–
Cc1csc(NC(=O)c2ccc(Cn3nc(C)c(Br)c3C)o2)n1,–,–,–,–,78,–,73,–
C[C@H]1CN([C@@H](C)CO)C(=O)c2cccc(NC(=O)c3nc4ccccc4s3)c2O[C@H]1CN(C)Cc1ccc(Oc2ccccc2)cc1,–,·,·,·,·,·,·,·
O=C1C=CC(O)(c2cc(=O)c3c(O)cc(O)cc3o2)C=C1,–,–,–,–,–,–,–,–
CCCCCCC[C@@H](C/C=C/CCC(=O)N(C)C/C(=C/Cl)C/C(=C\C(=O)N1C[C@H](O)CC1=O)OC)OC,–,·,–,–,–,–,–,–
C[C@@H]1CN([C@H](C)CO)C(=O)c2cccc(NC(=O)C3CCOCC3)c2O[C@H]1CN(C)CC1CC1,–,·,·,·,·,·,·,·
COc1cc2cc(C(=O)Nc3ccc4c(c3)OCCO4)[nH]c2cc1OC,–,–,–,–,–,–,–,–
C[C@@H]1CN([C@@H](C)CO)S(=O)(=O)c2ccc(C3=CCCC3)cc2O[C@@H]1CN(C)C(=O)C1CCCCC1,–,·,·,·,·,·,·,·
COc1ccc(-c2nc3ncccn3c2Nc2ccccc2)cc1,–,–,–,–,–,–,·,·
COC(=O)C1=C(C)NC2=C(C(=O)c3ccccc32)C1c1cccc(OC)c1 (stereo not given),–,–,–,–,–,–,·,·
Cc1onc(-c2ccccc2Cl)c1C(=O)Nc1ccccc1,·,–,–,–,–,–,·,·
Cc1cccc(Nc2nc(N3CCOCC3)nc(N3CCOCC3)n2)c1,–,–,–,–,–,–,–,–
Cc1cc(N2CCOCC2)nc(NCc2ccccc2)n1,·,–,–,–,–,–,–,–
C[C@H](CO)N1C[C@H](C)[C@H](CN(C)C(=O)c2ccccc2)Oc2cc(C#CC3CC3)ccc2S1(=O)=O,–,·,·,·,·,·,·,·
CC(=O)c1ccc(N2CCN(c3ccc(S(=O)(=O)NCCCN(C)C)cc3[N+](=O)[O-])CC2)cc1,–,–,–,–,–,–,·,·
COCC#Cc1cnc2c(c1)C(=O)N([C@H](C)CO)C[C@H](C)[C@@H](CN(C)C(=O)Nc1ccccc1F)O2,–,·,·,·,·,·,·,·
CCCOC(=O)c1ccc(Oc2cn[nH]c2-c2ccc(OCC(=O)NN)cc2O)cc1,–,–,–,–,–,–,·,·
Cc1ccc(Cl)cc1N1CCN(C(=O)COc2ccc(S(=O)(=O)NC(C)C)cc2)CC1,–,–,·,–,–,–,–,–
SMILES,HIV Env fusion,NR2E3 ag-1,GalR3 antagonist,V-ATPase pH,NR2E3 ag-2,FXN GAA850 act,NR2E3 ag conf,GAL4-VP16 luc
O=C(O)CC12CC3CC(C1)CC(n1ncc(NCC4CCCO4)c(Cl)c1=O)(C3)C2 (stereo not given),–,–,–,–,–,–,·,·
Cc1ccc(CC(=O)Nc2ccncc2)cc1,?,–,–,–,–,–,–,–
Cn1nc(C(F)(F)F)c(/C=N/OC(=O)c2ccccc2)c1SCc1ccccc1Cl,?,–,–,–,–,–,71,–
COc1ccc(CCNc2nc(-c3ccccn3)cs2)cc1OC,–,–,–,–,–,–,–,–
Cc1ccc(S(=O)(=O)NCc2ccc(C(=O)N3CCN(c4ccccn4)CC3)cc2)cc1,–,–,–,–,–,–,·,·
Cn1cc([N+](=O)[O-])c(C(=O)Nc2nc(-c3ccc(Cl)cc3)cs2)n1,·,–,–,–,70.9,–,–,–
CCC(=O)N(C)C[C@H]1Oc2ncc(Br)cc2C(=O)N([C@H](C)CO)C[C@@H]1C,–,·,·,·,·,·,·,·
COc1ccc(/C=C2\SC(=O)N(CCCC(=O)Nc3cc(Cl)ccc3C(=O)O)C2=O)cc1,61,·,–,–,88,–,80,87
O=C(NC(=C(Cl)Cl)S(=O)(=O)c1ccc(Cl)cc1)c1ccccc1,–,–,–,–,–,–,–,–
CC(C)(C)SCCNC(=O)/C=C/c1ccc(F)cc1,·,–,–,–,–,–,·,·
COc1ccccc1NC(=S)NNC(=O)c1ccc(Cl)cc1Cl,–,–,–,–,–,–,–,–
COc1ccc(-n2ncc3c(N(C)C4CCCCC4)ncnc32)cc1,–,–,–,–,79,–,–,–
CC(C)CC#Cc1cnc2c(c1)C(=O)N([C@H](C)CO)C[C@H](C)[C@H](CN(C)Cc1cncnc1)O2,–,·,·,·,·,·,·,·
Cc1ccc2nc(-c3cccnc3)c(Nc3ccccc3C)n2c1,–,–,–,–,–,–,·,·
CN(Cc1cnc2nc(N)nc(N)c2n1)c1ccc(C(=O)NC(CCC(=O)O)C(=O)O)cc1 (stereo not given),–,·,–,–,–,–,–,–
COC(=O)[C@]1(Cc2ccccc2)N[C@H](CN(C)C(=O)Nc2ccc(Cl)cc2)[C@@H]2C(=O)N(Cc3ccccc3)C(=O)[C@@H]21,–,·,–,–,–,–,·,·
Cc1ccc(S(=O)(=O)N(C)C[C@H]2Oc3c(cccc3N(C)C)C(=O)N([C@@H](C)CO)C[C@@H]2C)cc1,–,·,·,·,·,·,·,·
CC(=O)N1CCN(C(=O)CN2C(=O)NC(C)(c3ccc4ccccc4c3)C2=O)CC1 (stereo not given),–,–,–,–,–,–,·,·
COc1ccc(NC(=O)c2nnn(CC(=O)Nc3ccc4c(c3)OCO4)c2N)cc1OC,–,–,–,–,–,–,·,·
